From article PMC11362645 (International Journal for Parasitology: Parasites and …, 2024)
Marks after values point to notes of the source that are not given here.

Key:
[1] = tested on: Madin-Darby bovine kidney (MDBK) cells; assay: In vitro MTT cytotoxicity assay on MDBK cells; format: cell-based; details: MDBK cells; for Average cell viability (%) / Concentration that significantly reduced the viability of MDBK cells: 24 h, MTT; for Maximum non-toxic concentration: highest concentration with no significant effect on cell viability
Summary of the method: (§1)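 MDBK cells (NBL-1) were kept in MEM with 10% FBS and penicillin/streptomycin at 37 °C, 5% CO2, and passaged with Accutase at ~70% confluence. Cells were seeded at 2×10^4/well and grown 24 h. Test compound was added at final 0.1, 1, 10, 50 or 100 μM, with a DMSO solvent control, for 24 h. MTT was added for 2 h, formazan dissolved in 99% isopropanol, and A562 read. Viability = compound/DMSO ×100. Maximum non-toxic concentration = highest concentration with no significant viability effect. Three repeats.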

[2] = In vitro MTT cytotoxicity assay on MDBK cells; format: cell-based, bovine; details: bovine, MDBK cells (NBL-1 strain)
Summary of the method: as §1

[3] = tested on: E. tenella sporozoites; assay: In vitro viability assay for E. tenella sporozoites; format: cell-based, Eimeria tenella; details: for Sporozoite viability: 24 h, DMSO-treated group = 100%; for Potency of anti-parasitical effect against Eimeria parasites (category by IC50): criteria of Isah et al., 2016: high, moderate, low/no potency
Summary of the method: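 E. tenella OPU strain oocysts were sporulated in ~0.1% potassium dichromate at 28 °C and hypochlorite-treated. Sporocysts were excysted for 1–2 h at 41 °C in HBSS with 1% taurodeoxycholic acid and 0.25% trypsin. Sporozoites at 5×10^6/ml in phenol-red-free RPMI 1640 with antibiotics got test compound (screen 100 μM; IC50 range 1–100 μM) for 24 h at 37 °C, 5% CO2. Cell Count Reagent SF was then added for 3 h. Viability was expressed relative to DMSO = 100%.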

[4] = commercially available pure compounds at 100 μM

SMILES	Average cell viability (%) ([1]; 0.1 μM)	Average cell viability (%) ([1]; 1 μM)	Average cell viability (%) ([1]; 10 μM)	Average cell viability (%) ([1]; 50 μM)	Average cell viability (%) ([1]; 100 μM)	Maximum non-toxic concentration [1]	viability at 24 h, 0.1 µM [2]	viability at 24 h, 1 µM [2]	viability at 24 h, 10 µM [2]	viability at 24 h, 50 µM [2]	viability at 24 h, 100 µM [2]	Sporozoite viability ([3]; natural components at 100 μM)	Potency of anti-parasitical effect against Eimeria parasites (category by IC50) [3]	Concentration that significantly reduced the viability of MDBK cells [1]	Sporozoite viability [3, 4]
COc1cc(CCc2ccccc2O)cc(OC)c1O [Component A-2, 4,2′-Dihydroxy-3,5-dimethoxydihydrostilbene]	98.7%	105.9%	107.0%	103.4%	107.3%	100 µM	–	–	–	–	–	–	–	–	–
Oc1cc(O)c2c(c1)O[C@H](c1ccc(O)c(O)c1)[C@H](O)C2 [Component A-3, Epicatechin]	–	–	–	–	–	100 µM	103%	91%	92.3%	109%	108%	–	–	–	–
O=c1c(O[C@@H]2O[C@H](CO)[C@@H](O)[C@H](O)[C@H]2O)c(-c2ccc(O)c(O)c2)oc2cc(O)cc(O)c12 [Component A-4, Isoquercitrin]	–	–	–	–	–	100 µM	98%	110%	104%	109%	104%	–	–	–	–
Oc1cc(O)cc(/C=C/c2ccccc2)c1 [Component A-5, Pinosylvin]	–	–	–	–	–	100 µM	103%	102%	103%	110%	106%	–	–	–	–
C[C@H]1[C@H](C)CC[C@]2(CO)CC[C@]3(C)C(=CC[C@@H]4[C@@]5(C)CC[C@H](O)C(C)(C)[C@@H]5CC[C@]43C)[C@H]12 [Component B-1, Uvaol]	–	–	–	–	–	10 µM	95.6%	99.9%	110%	55.9%	36.2%	–	–	–	–
CC1(C)CC[C@]2(C)CC[C@]3(C)C(=CC[C@@H]4[C@@]5(C)CC[C@H](O)C(C)(C)[C@@H]5CC[C@]43C)[C@@H]2C1 [Component C-1, β-Amyrin]	–	–	–	–	–	100 µM	78.1%	82.6%	88.6%	87.7%	82.4%	no significant effect	–	–	–
COc1ccc(-c2cc(=O)c3c(O)c(C)c(OC)cc3o2)cc1 [Component C-2, 8-Demethyleucalyptin]	97.8%	92.5%	98.7%	85.2* %	80.8* %	10 µM	–	–	–	–	–	–	–	–	–
CC1(C)CC[C@]2(C(=O)O)CC[C@]3(C)C(=CC[C@@H]4[C@@]5(C)CC[C@H](O)C(C)(C)[C@@H]5CC[C@]43C)[C@@H]2C1 [Component C-5, Oleanolic acid]	–	–	–	–	–	50 µM	99.9%	99.2%	102%	105%	16.2%	–	high potency	100 µM	–
O=C(CCc1ccc(O)cc1)c1c(O)cc(O[C@@H]2O[C@H](CO)[C@@H](O)[C@H](O)[C@H]2O)cc1O [Component C-6, Trilobatin]	89.1%	90.7%	91.4%	92.9%	93.6%	100 µM	–	–	–	–	–	–	–	–	–
O=C(CCc1ccc(O)cc1)c1c(O)cc(O)cc1O[C@@H]1O[C@H](CO)[C@@H](O)[C@H](O)[C@H]1O [Component C-7, Phlorhizin]	87.9%	90.9%	98.2%	95.8%	107.4%	100 µM	–	–	–	–	–	–	–	–	–
O=C1C[C@@H](c2ccc(O)cc2)Oc2cc(O)cc(O)c21 [Component D-1, Naringenin]	–	–	–	–	–	100 µM	92.2%	97.3%	99.3%	109%	107%	–	–	–	–
C[C@H]1[C@H](C)CC[C@]2(C(=O)O)CC[C@]3(C)C(=CC[C@@H]4[C@@]5(C)CC[C@H](O)C(C)(C)[C@@H]5CC[C@]43C)[C@H]12 [Component D-3, Ursolic acid]	–	–	–	–	–	10 µM	92.9%	86.4%	105%	-13.1%	-14.2%	–	low/no potency	–	–
Oc1cc(O)c2c(c1)O[C@H](c1cc(O)c(O)c(O)c1)[C@@H](O)C2 [Component F-1, Gallocatechin]	–	–	–	–	–	100 µM	80.8%	81.4%	93.9%	92.6%	85.2%	–	–	–	–
COC1OC(CO)C(O)C(O)C1O (stereo not drawn) [Component F-2, β-Methylglucoside]	99.2%	102.1%	104.6%	102.0%	104.9%	100 µM	–	–	–	–	–	–	–	–	–
O=c1c(O[C@@H]2O[C@@H](CO)[C@H](O)[C@H]2O)c(-c2ccc(O)c(O)c2)oc2cc(O)cc(O)c12 [Component G-1, Avicularin]	–	–	–	–	–	100 µM	94.6%	96.9%	88.5%	104%	89.5%	–	–	–	–
COc1cc(C)cc(O)c1 [Component H-1, 3-Methoxy-5-methylphenol]	–	–	–	–	–	100 µM	106%	109%	106%	113%	112%	–	–	–	–
Cc1cc(O)cc(O)c1 [Component H-2, 5-Methylbenzene-1,3-diol]	–	–	–	–	–	100 µM	92%	95.3%	94.8%	93.4%	93.3%	–	–	–	–
C[C@@H]1O[C@@H](O[C@H]2[C@H](O)[C@@H](O)[C@H](OC[C@H]3O[C@@H](OC(=O)[C@]45CCC(C)(C)C[C@H]4C4=CC[C@@H]6[C@@]7(C)CC[C@H](O[C@@H]8OC[C@H](O)[C@H](O)[C@H]8O[C@@H]8O[C@H](CO)[C@@H](O)[C@H](O)[C@H]8O)[C@@](C)(CO)[C@@H]7CC[C@@]6(C)[C@]4(C)CC5)[C@H](O)[C@@H](O)[C@@H]3O)O[C@@H]2CO)[C@H](O)[C@H](O)[C@H]1O [Component I-1, Cauloside G]	100.7%	103.3%	103.7%	97.0%	89.4%	100 µM	–	–	–	–	–	–	–	–	–
OC[C@H]1O[C@@H](Oc2ccc(O)cc2)[C@H](O)[C@@H](O)[C@@H]1O [E−1, Arbutin]	–	–	–	–	–	100 µM	83.1%	86.4%	87.1%	108%	102%	–	–	–	–
Oc1cc(O)c2c(c1)OC(c1ccc(O)c(O)c1)C(O)C2 (stereo not shown) [E−2, Catechin]	101.1%	102.5%	109.8%	104.9%	114.0%	100 µM	–	–	–	–	–	–	–	–	–
CC[C@@H](C(=O)[C@@H](C)[C@@H](O)[C@H](C)CCc1ccc(C)c(O)c1C(=O)O)[C@H]1O[C@](CC)([C@H]2CC[C@](O)(CC)[C@H](C)O2)C[C@@H]1C [lasalocid, reference compound]	–	–	–	–	–	1 µM	107%	110%	54.3%	1.1%	0.4%	–	–	higher than 10 μM	–
C[C@H]1[C@H](C)CC[C@]2(C)CC[C@]3(C)C(=CC[C@@H]4[C@@]5(C)CC[C@H](O)C(C)(C)[C@@H]5CC[C@]43C)[C@H]12 [α-amyrin, reference compound]	–	–	–	–	–	–	–	–	–	–	–	–	–	–	did not significantly reduce
CC1(C)CC[C@]2(C)CC[C@]3(C)C(=CC[C@@H]4[C@@]5(C)CC[C@H](O)C(C)(C)[C@@H]5CC[C@]43C)[C@@H]2C1 [β-amyrin, reference compound]	–	–	–	–	–	–	–	–	–	–	–	–	–	–	did not significantly reduce
